How the values were obtained:
[1] = system: Spleen; test: Biodistribution in ddY mouse spleen at 10 uCi/100 uL, iv after 2 mins by gamma counting; format: ADME, organism-based; settings: in vivo
[2] = system: Stomach; test: Biodistribution in ddY mouse stomach at 10 uCi/100 uL, iv after 2 mins by gamma counting; format: ADME, organism-based; settings: in vivo
[3] = system: Intestine; test: Biodistribution in ddY mouse intestine at 10 uCi/100 uL, iv after 2 mins by gamma counting; format: ADME, organism-based; settings: in vivo
How it was run: (§1)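 Normal female ddY mice (5 weeks, about 20 g; n = 4 per group) received radiotracer iv. Organs were removed and weighed at 2–120 min and counted in a γ-counter. Percent dose per gram of wet tissue was calculated against diluted aliquots of the injected material and reported as mean ± SD.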

[4] = system: Lung; test: Biodistribution in ddY mouse lung at 10 uCi/100 uL, iv after 2 mins by gamma counting; format: ADME, organism-based; settings: in vivo
[5] = system: Heart; test: Biodistribution in ddY mouse heart at 10 uCi/100 uL, iv after 2 mins by gamma counting; format: ADME, organism-based; settings: in vivo; how it was run: as §1
[6] = system: Brain; test: Biodistribution in ddY mouse brain at 10 uCi/100 uL, iv after 15 mins by gamma counting; format: ADME, organism-based; settings: in vivo, 0.25 h; how it was run: as §1
[7] = system: Blood; test: Biodistribution in ddY mouse blood at 10 uCi/100 uL, iv after 15 mins by gamma counting; format: ADME, organism-based; settings: in vivo, 0.25 h; how it was run: as §1
[8] = system: Bone; test: Biodistribution in ddY mouse bone at 10 uCi/100 uL, iv after 15 mins by gamma counting; format: ADME, organism-based, Bone element; settings: in vivo, 0.25 h; how it was run: as §1
[9] = system: Liver; test: Biodistribution in ddY mouse liver at 10 uCi/100 uL, iv after 15 mins by gamma counting; format: ADME, organism-based; settings: in vivo, 0.25 h
[10] = system: Kidney; test: Biodistribution in ddY mouse kidney at 10 uCi/100 uL, iv after 15 mins by gamma counting; format: ADME, organism-based; settings: in vivo, 0.25 h
[11] = system: Spleen; test: Biodistribution in ddY mouse spleen at 10 uCi/100 uL, iv after 15 mins by gamma counting; format: ADME, organism-based; settings: in vivo, 0.25 h
[12] = system: Stomach; test: Biodistribution in ddY mouse stomach at 10 uCi/100 uL, iv after 15 mins by gamma counting; format: ADME, organism-based; settings: in vivo, 0.25 h
[13] = system: Intestine; test: Biodistribution in ddY mouse intestine at 10 uCi/100 uL, iv after 15 mins by gamma counting; format: ADME, organism-based; settings: in vivo, 0.25 h; how it was run: as §1
[14] = system: Lung; test: Biodistribution in ddY mouse lung at 10 uCi/100 uL, iv after 15 mins by gamma counting; format: ADME, organism-based; settings: in vivo, 0.25 h
[15] = system: Heart; test: Biodistribution in ddY mouse heart at 10 uCi/100 uL, iv after 15 mins by gamma counting; format: ADME, organism-based; settings: in vivo, 0.25 h; how it was run: as §1
[16] = system: Brain; test: Biodistribution in ddY mouse brain at 10 uCi/100 uL, iv after 30 mins by gamma counting; format: ADME, organism-based; settings: in vivo, 0.5 h; how it was run: as §1
[17] = system: Blood; test: Biodistribution in ddY mouse blood at 10 uCi/100 uL, iv after 30 mins by gamma counting; format: ADME, organism-based; settings: in vivo, 0.5 h; how it was run: as §1
[18] = system: Bone; test: Biodistribution in ddY mouse bone at 10 uCi/100 uL, iv after 30 mins by gamma counting; format: ADME, organism-based, Bone element; settings: in vivo, 0.5 h; how it was run: as §1
[19] = system: Liver; test: Biodistribution in ddY mouse liver at 10 uCi/100 uL, iv after 30 mins by gamma counting; format: ADME, organism-based; settings: in vivo, 0.5 h
[20] = system: Kidney; test: Biodistribution in ddY mouse kidney at 10 uCi/100 uL, iv after 30 mins by gamma counting; format: ADME, organism-based; settings: in vivo, 0.5 h
[21] = system: Spleen; test: Biodistribution in ddY mouse spleen at 10 uCi/100 uL, iv after 30 mins by gamma counting; format: ADME, organism-based; settings: in vivo, 0.5 h
[22] = system: Stomach; test: Biodistribution in ddY mouse stomach at 10 uCi/100 uL, iv after 30 mins by gamma counting; format: ADME, organism-based; settings: in vivo, 0.5 h
[23] = system: Intestine; test: Biodistribution in ddY mouse intestine at 10 uCi/100 uL, iv after 30 mins by gamma counting; format: ADME, organism-based; settings: in vivo, 0.5 h; how it was run: as §1
[24] = system: Lung; test: Biodistribution in ddY mouse lung at 10 uCi/100 uL, iv after 30 mins by gamma counting; format: ADME, organism-based; settings: in vivo, 0.5 h
[25] = system: Heart; test: Biodistribution in ddY mouse heart at 10 uCi/100 uL, iv after 30 mins by gamma counting; format: ADME, organism-based; settings: in vivo, 0.5 h; how it was run: as §1
[26] = system: Brain; test: Biodistribution in ddY mouse brain at 10 uCi/100 uL, iv after 60 mins by gamma counting; format: ADME, organism-based; settings: in vivo, 1 h; how it was run: as §1
[27] = system: Blood; test: Biodistribution in ddY mouse blood at 10 uCi/100 uL, iv after 60 mins by gamma counting; format: ADME, organism-based; settings: in vivo, 1 h; how it was run: as §1
[28] = system: Bone; test: Biodistribution in ddY mouse bone at 10 uCi/100 uL, iv after 60 mins by gamma counting; format: ADME, organism-based, Bone element; settings: in vivo, 1 h; how it was run: as §1
[29] = system: Liver; test: Biodistribution in ddY mouse liver at 10 uCi/100 uL, iv after 60 mins by gamma counting; format: ADME, organism-based; settings: in vivo, 1 h
[30] = system: Kidney; test: Biodistribution in ddY mouse kidney at 10 uCi/100 uL, iv after 60 mins by gamma counting; format: ADME, organism-based; settings: in vivo, 1 h
[31] = system: Spleen; test: Biodistribution in ddY mouse spleen at 10 uCi/100 uL, iv after 60 mins by gamma counting; format: ADME, organism-based; settings: in vivo, 1 h
[32] = system: Stomach; test: Biodistribution in ddY mouse stomach at 10 uCi/100 uL, iv after 60 mins by gamma counting; format: ADME, organism-based; settings: in vivo, 1 h
[33] = system: Intestine; test: Biodistribution in ddY mouse intestine at 10 uCi/100 uL, iv after 60 mins by gamma counting; format: ADME, organism-based; settings: in vivo, 1 h; how it was run: as §1
[34] = system: Lung; test: Biodistribution in ddY mouse lung at 10 uCi/100 uL, iv after 60 mins by gamma counting; format: ADME, organism-based; settings: in vivo, 1 h
[35] = system: Heart; test: Biodistribution in ddY mouse heart at 10 uCi/100 uL, iv after 60 mins by gamma counting; format: ADME, organism-based; settings: in vivo, 1 h; how it was run: as §1
[36] = system: Brain; test: Ratio of drug uptake in ddY mouse brain at 10 uCi/100 uL, iv after 2 mins to drug uptake in ddY mouse brain at 10 uCi/100 uL, iv after 60 mins; format: ADME, organism-based; settings: in vivo
How it was run: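 Normal female ddY mice (5 weeks, about 20 g) received the radiotracer iv, with groups of 4 per time point. At 2 and 60 min, brain and other organs were excised and weighed and counted in a γ-counter. %ID/g wet tissue was taken against diluted injectate aliquots. The ratio is brain %ID/g at 2 min divided by brain %ID/g at 60 min.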

[37] = Partition coefficient, log D of the compound; format: physicochemical; settings: octanol/water
How it was run: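 Radiotracer partitioned between n-octanol and PBS: vortexed 3 min at room temperature, centrifuged 5 min at 3000 rpm. Weighed samples of the octanol (100 μL) and buffer (500 μL) layers were counted. log D is the log of the ratio of counts per gram, octanol versus PBS.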

[38] = system: Brain; test: Biodistribution in ddY mouse brain at 10 uCi/100 uL, iv after 2 mins by gamma counting; format: ADME, organism-based; settings: in vivo; how it was run: as §1
[39] = system: Blood; test: Biodistribution in ddY mouse blood at 10 uCi/100 uL, iv after 2 mins by gamma counting; format: ADME, organism-based; settings: in vivo; how it was run: as §1
[40] = system: Bone; test: Biodistribution in ddY mouse bone at 10 uCi/100 uL, iv after 2 mins by gamma counting; format: ADME, organism-based, Bone element; settings: in vivo; how it was run: as §1
[41] = system: Liver; test: Biodistribution in ddY mouse liver at 10 uCi/100 uL, iv after 2 mins by gamma counting; format: ADME, organism-based; settings: in vivo
[42] = system: Kidney; test: Biodistribution in ddY mouse kidney at 10 uCi/100 uL, iv after 2 mins by gamma counting; format: ADME, organism-based; settings: in vivo

CN(C)c1ccc(/C=C/C(=O)/C=C/c2ccc(OCCOCCOCC[18F])cc2)cc1
Drug uptake [1]: 4.26 % ID/g
Drug uptake [2]: 6.28 % ID/organ
Drug uptake [3]: 4.12 % ID/g
Drug uptake [4]: 12.3 % ID/g
Drug uptake [5]: 7.6 % ID/g
Drug uptake [6]: 1.51 % ID/g
Drug uptake [7]: 3.89 % ID/g
Drug uptake [8]: 2.42 % ID/g
Drug uptake [9]: 24.41 % ID/g
Drug uptake [10]: 12.77 % ID/g
Drug uptake [11]: 6.19 % ID/g
Drug uptake [12]: 7.39 % ID/organ
Drug uptake [13]: 10.53 % ID/g
Drug uptake [14]: 6.34 % ID/g
Drug uptake [15]: 3.33 % ID/g
Drug uptake [16]: 1.04 % ID/g
Drug uptake [17]: 2.46 % ID/g
Drug uptake [18]: 2.08 % ID/g
Drug uptake [19]: 14.07 % ID/g
Drug uptake [20]: 7.13 % ID/g
Drug uptake [21]: 4.46 % ID/g
Drug uptake [22]: 6 % ID/organ
Drug uptake [23]: 17.5 % ID/g
Drug uptake [24]: 3.38 % ID/g
Drug uptake [25]: 1.9 % ID/g
Drug uptake [26]: 0.9 % ID/g
Drug uptake [27]: 1.6 % ID/g
Drug uptake [28]: 2.33 % ID/g
Drug uptake [29]: 6.88 % ID/g
Drug uptake [30]: 3.67 % ID/g
Drug uptake [31]: 1.93 % ID/g
Drug uptake [32]: 3.98 % ID/organ
Drug uptake [33]: 21.57 % ID/g
Drug uptake [34]: 1.86 % ID/g
Drug uptake [35]: 1.47 % ID/g
Ratio [36]: 4.59
logD [37]: 2.97
Drug uptake [38]: 4.13 % ID/g
Drug uptake [39]: 5.38 % ID/g
Drug uptake [40]: 2.88 % ID/g
Drug uptake [41]: 22.32 % ID/g
Drug uptake [42]: 12.95 % ID/g

CNc1ccc(/C=C/C(=O)/C=C/c2ccc(OCCOCCOCC[18F])cc2)cc1
Drug uptake [1]: 5.39 % ID/g
Drug uptake [2]: 3.26 % ID/organ
Drug uptake [3]: 6.58 % ID/g
Drug uptake [4]: 12.19 % ID/g
Drug uptake [5]: 10.55 % ID/g
Drug uptake [6]: 1.89 % ID/g
Drug uptake [7]: 7.99 % ID/g
Drug uptake [8]: 2.93 % ID/g
Drug uptake [9]: 30.09 % ID/g
Drug uptake [10]: 14.15 % ID/g
Drug uptake [11]: 6.62 % ID/g
Drug uptake [12]: 2.61 % ID/organ
Drug uptake [13]: 12.82 % ID/g
Drug uptake [14]: 11.77 % ID/g
Drug uptake [15]: 7.64 % ID/g
Drug uptake [16]: 1.35 % ID/g
Drug uptake [17]: 4.68 % ID/g
Drug uptake [18]: 2.94 % ID/g
Drug uptake [19]: 19.24 % ID/g
Drug uptake [20]: 11.51 % ID/g
Drug uptake [21]: 5.44 % ID/g
Drug uptake [22]: 1.93 % ID/organ
Drug uptake [23]: 24.34 % ID/g
Drug uptake [24]: 7.43 % ID/g
Drug uptake [25]: 5.44 % ID/g
Drug uptake [26]: 1.27 % ID/g
Drug uptake [27]: 3.59 % ID/g
Drug uptake [28]: 2.54 % ID/g
Drug uptake [29]: 14.07 % ID/g
Drug uptake [30]: 9.43 % ID/g
Drug uptake [31]: 5.35 % ID/g
Drug uptake [32]: 1.28 % ID/organ
Drug uptake [33]: 26.26 % ID/g
Drug uptake [34]: 5.44 % ID/g
Drug uptake [35]: 5.14 % ID/g
Ratio [36]: 4.06
logD [37]: 3.08
Drug uptake [38]: 5.15 % ID/g
Drug uptake [39]: 7.44 % ID/g
Drug uptake [40]: 2.97 % ID/g
Drug uptake [41]: 24.15 % ID/g
Drug uptake [42]: 16.48 % ID/g
